Measurements of several laboratories.
Protocols differ between the studies behind these lines.
Target: Myosin light chain kinase family member 4 (MYLK4, Homo sapiens, UniProt Q86YV6)
Sequence (Q86YV6 1-388, as in one of the studies): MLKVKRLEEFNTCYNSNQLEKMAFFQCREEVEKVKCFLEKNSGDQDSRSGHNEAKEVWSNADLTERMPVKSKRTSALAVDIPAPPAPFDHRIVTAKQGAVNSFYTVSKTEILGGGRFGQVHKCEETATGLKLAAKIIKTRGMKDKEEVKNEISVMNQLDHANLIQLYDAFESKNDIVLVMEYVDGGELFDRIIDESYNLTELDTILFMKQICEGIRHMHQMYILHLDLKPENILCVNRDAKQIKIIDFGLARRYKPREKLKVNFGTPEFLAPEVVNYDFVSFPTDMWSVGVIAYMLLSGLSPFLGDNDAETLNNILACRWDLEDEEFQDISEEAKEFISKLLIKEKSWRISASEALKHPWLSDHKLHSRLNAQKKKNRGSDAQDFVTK

| SMILES | observed | technique | concentration | remaining binding [%] |
| --- | --- | --- | --- | --- |
| O=S(=O)(NC1CCC(c2cc(F)ccc2F)(S(=O)(=O)c2ccc(Cl)cc2)CC1)C(F)(F)F (stereo not shown) | cell-free assay | competition with immobilised ligand | 1 µM | 100 |
| Cc1cnn2ncc(-c3ccnc(N(C)C)n3)c2c1 | binding | – | 1 µM | 80 |
| O=C(Nc1c[nH]nc1C(=O)NC1CCNCC1)c1cc(F)cc(F)c1 | binding | competition with immobilised ligand | 1 µM | 100 |
| c1cnn2ncc(-c3ccnc(N4CCC45COC5)n3)c2c1 | binding | – | 1 µM | 78 |
| CNC(=O)Nc1ccc2c(c1)CC[C@@]21OC(=O)N(CC(=O)N(Cc2ccc(F)cc2)[C@@H](C)C(F)(F)F)C1=O | cell-free assay | competition with immobilised ligand | 1 µM | 70 |
| N[C@@H]1CCN(c2nccc(-c3cnn4ncccc34)n2)C1 | binding | – | 1 µM | 100 |
| O=C(c1ccc(Nc2ncc(Cl)c(-c3ccc(Cl)s3)n2)cc1)N1CCC(N2CCCC2)CC1 | binding | competition with immobilised ligand | 1 µM | 0 |
| CCC(=O)N[C@@H]1CC[C@H](C(=O)N(C)c2ccc(-c3nc4ccccc4o3)cc2)C1 | cell-free assay | competition with immobilised ligand | 1 µM | 100 |
| CNC(=O)[C@@H]1CC[C@@H](n2c(-c3ccc4cnccc4c3)nc3ccc(C(=O)NCc4cccc(C(N)=O)c4)cc32)C1 | binding | competition with immobilised ligand | 1 µM | 100 |
| CN(CCCC(F)(F)F)c1nccc(-c2cnn3ncccc23)n1 | binding | – | 1 µM | 100 |
| Nc1cnc(N2CCc3cc(S(=O)(=O)Nc4c(F)cc(Cl)cc4F)cc(N4CCCC4=O)c32)nc1 | cell-free assay | competition with immobilised ligand | 1 µM | 100 |
| Nc1ncc2c(n1)-c1c([nH]c3ccc(C#CC4CC4)cc13)CCCC2 | binding | competition with immobilised ligand | 1 µM | 83 |
| CC1CCCN1c1nccc(-c2cnn3ncccc23)n1 (stereo not shown) | binding | – | 1 µM | 100 |
| O=C(c1ccc(Nc2nccc(-c3cc4ccccc4s3)n2)cc1)N1CCC(N2CCCC2)CC1 | binding | competition with immobilised ligand | 1 µM | 0.1 |
| C[C@@H](c1ccc(-n2cnc3c(N)ncnc32)cc1)N1CCc2nn(C)c(Cc3ccccc3)c2C1=O | binding | competition with immobilised ligand | 0.1 µM | 100 |
| CC(=O)c1c(NS(C)(=O)=O)c2cc(-c3ccc(Cl)cc3)c(-c3ccc(Cl)cc3Cl)nc2n(C)c1=O | cell-free assay | competition with immobilised ligand | 1 µM | 100 |
| FC(F)(F)Oc1cccc(-c2cnc3ccc(-c4ccncc4)nn23)c1 | cell-free assay | competition with immobilised ligand | 5 µM | 0.35 |
| O=C(c1ccc(Nc2ncc(Cl)c(-c3cc4ccccc4s3)n2)cc1)N1CCC(N2CCCC2)CC1 | binding | competition with immobilised ligand | 1 µM | 0.1 |
| COc1cccc(CNC(=O)c2nc3scc(COCc4ccc(C(=O)O)cc4)c3c(=O)[nH]2)c1 | cell-free assay | competition with immobilised ligand | 1 µM | 100 |
